Compound activity (PubChem BioAssay)
Compounds with a hit are over-represented: about 4.9% of the library has one in this group of screens.
STAT3 activator = STAT3 signaling activation | U3A cells, IL-6 STAT3-luciferase reporter, luminescence; 100% = signal with IL-6 EC80 alone | activation (% of control), % at 5.6 µM | hit rate 0.91% among 190,000;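 active = activation above the screen-wide mean of compound activation plus 3 SD, cut at about 130% in these data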;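 note: 0% = background luminescence of wells with medium and substrate only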
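System – human U3A cells carrying STAT3-luciferase construct · Probe or stimulus – Interleukin-6, 33 ng/mL · Schedule – compound 1 h, then IL-6 6 h at 37 °C · Signal – luminescence from STAT3-driven luciferase reporter · Evaluation – percent of IL-6-only median luminescence · Benchmarks – IL-6-only high control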
APP 5'UTR act = activates APP 5'UTR luciferase reporter | hit rate 1% among 190,000 | activation, % at 2 µM | SH-SY5Y APP 5'UTR luciferase reporter, luminescence; zero percent = DMSO vehicle wells;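 active = activation above a set limit, based on mean plus 3 SD of controls, cut at about 140% in these data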
NF-kB neuron act = raises NF-kB expression in human neuronal cells | AID 1239 | NF-kB reporter expression; hits give high values | hit rate 1.6% among 190,000 | fold change at 12.5 µM; in the data active = fold change above about 3.3
STAT1 inh = inhibitors of IFN-gamma induced STAT1 signaling; NIH 3T3 STAT1-luciferase reporter, luminescence; inhibition, % at 5.5 µM; hit rate 0.35% among 200,000;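 active = inhibition above a set limit, the mean inhibition across all tested compounds plus 3 SD, cut at about 34% in these data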;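 note: 0% = IFN-gamma with DMSO and 100% = IFN-gamma with 300 µM nifuroxazide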
STAT3 blocker = STAT3 signaling inhibition | U3A cells, IL-6 STAT3-luciferase reporter, luminescence; host cell line lacks STAT1 | inhibition, % at 5.5 µM | hit rate 0.89% among 190,000;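 active = inhibition above the mean inhibition across all screened compounds plus 3 SD, cut at about 44% in these data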;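 note: 0% = DMSO only wells and 100% = 100 µM nifuroxazide control wells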
STAT1 act = activators of IFN-gamma induced STAT1 signaling; NIH 3T3 STAT1-luciferase reporter, luminescence; 100% = IFN-gamma alone, no compound; activation (% of control), % at 5.5 µM; hit rate 2.6% among 200,000; AID 932;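 active = activation above the screen-wide mean activation plus 3 SD, cut at about 130% in these data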;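 note: raw ratio to IFN-gamma control signal so 100% means no change and 0% no light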
Starred values were filed as active, the others as inactive; · = no result given.

SMILES | STAT3 activator | APP 5'UTR act | NF-kB neuron act | STAT1 inh | STAT3 blocker | STAT1 act
CC(c1ccco1)N(C(=O)COc1ccc(Cl)cc1Cl)c1ccccn1 (configuration not stated) | 85 | 197* | 4* | -24 | 23 | 122
CCOC(=O)C(Nc1ccc2ccccc2c1)C(=O)OCC | 136* | 17 | 0.81 | 6 | -41 | 94
CC(C)n1c(-c2ccc(N(C)C)cc2)nc2ccccc21 | 110 | 170* | 1.4 | -29 | -7 | 126
Cc1ccc(C(=O)NCC(=O)OCC(=O)c2cc(C)n(Cc3ccco3)c2C)cc1 | 92 | 19 | 1.2 | 6 | 5 | 94
Cn1cccc1/C=N/NC(=O)c1sc2ccccc2c1Cl | 96 | 13 | 1.4 | -34 | 12 | 131*
O=S(=O)(Cc1cc(-c2ccccc2Cl)no1)c1ccccc1 | 103 | 68 | 0.98 | -39 | 1 | 132*
CC(C)c1nc(SCC(=O)Nc2c[nH]c(=O)[nH]c2=O)c2cnn(-c3ccccc3)c2n1 | 108 | 6 | 1.4 | 3 | -5 | 97
O=C(NCCOc1ccccc1F)c1cc(F)c(F)cc1Cl | 84 | 124 | 3.2 | -33 | 18 | 134*
O=C(Nc1ccc(C#Cc2ccccc2)cc1)C1CC1 | 143* | 110 | 3.9* | -107 | -46 | 196*
CCc1ccc2oc(-c3cc(N)ccc3Cl)nc2c1 | 122 | 160* | 2 | -32 | -19 | 131*
Cc1ccc(C(=O)N2CCc3ccccc32)cc1 | 131 | 23 | 1.5 | -20 | -33 | 115
CC1CN(S(=O)(=O)c2ccc(C(=O)Nc3nc(-c4cc5ccccc5o4)cs3)cc2)CC(C)O1 (configuration not stated) | 100 | -7 | 1.1 | 8 | 0 | 93
C=CCn1cc(C(=O)NCCCOCC)c(=O)c2cc(S(=O)(=O)N(CC)CC)ccc21 | 95 | 10 | 0.85 | 5 | 15 | 96
COc1ccc(-c2cc(O)cc(O)c2)cc1 | 103 | 103 | 3.8* | -2 | -3 | 102
CC(=O)Nc1ccc(Nc2ncnc3c2cnn3-c2cccc(C)c2)cc1 | 97 | 32 | 1.3 | -48 | 6 | 144*
Cc1ccc(-c2csc(/C(C#N)=C(\O)CCl)n2)cc1 | 94 | 107 | 1.6 | -42 | 15 | 140*
Cc1ccc(NC(=O)/C=C/c2cccs2)c([N+](=O)[O-])c1 | 98 | 173* | 7* | -51 | 13 | 146*
Cc1cc(C)n2nc(C(=O)Nc3ccc4c(c3)CCC4)nc2n1 | 91 | 37 | 2.4 | -18 | 16 | 117
COc1ccc(/C=C/C(=O)C23CC4CC(CC(C4)C2)C3)cc1CN1CCOCC1 | 106 | 12 | 1.3 | 5 | -5 | 95
N#C/C(=N\Nc1ccccc1)C(=N)N1CCCCC1 | 108 | 112 | 4.5* | -32 | -6 | 129*
COc1cccc(-c2nn(C)c3sc(C(=O)NCc4ccco4)cc23)c1 | 92 | -10 | 0.4 | 7 | 14 | 94
Nc1n[nH]c(N)c1N=Nc1ccc2c(c1)OCO2 | 99 | 1 | 1.8 | -34 | 3 | 132*
COc1ccc(N2C(=S)NC3N2C(=S)NC3(C)c2ccccc2)cc1 (configuration not stated) | 87 | 55 | 6.7* | -29 | 24 | 125
CN(C)CCCN=Cc1c(O)n(Cc2ccc3c(c2)OCO3)c(=O)c2ccccc12 | 104 | 21 | 1 | -7 | 3 | 105
O=C(/C=C/Nc1cccc(C(F)(F)F)c1)c1ccco1 | 118 | 77 | 2.1 | -35 | -14 | 133*
SMILES | STAT3 activator | APP 5'UTR act | NF-kB neuron act | STAT1 inh | STAT3 blocker | STAT1 act
O=C(Nc1nc(-c2ccc(Cl)s2)cs1)c1ccco1 | 93 | 70 | 2.2 | -32 | 11 | 130*
Cc1c(CN2CCCC(CO)(Cc3cccc(Cl)c3)C2)cnn1C (configuration not stated) | 99 | 6 | 0.97 | -2 | 8 | 100
CCCc1nnc(SCc2ccc(OC)cc2)n1N | 102 | 7 | 1.2 | -7 | 2 | 107
O=c1c(Cc2c(F)cccc2Cl)c(O)ccn1CCCN1CCOCC1 | 99 | 32 | 1.3 | 1 | 6 | 98
CC(C)(C)c1ccc(C(=O)N2CCN(CCNC(=O)C(=O)NCc3ccccc3)CC2)cc1 | 101 | 0 | 1.1 | 15 | -2 | 87
N#Cc1c(NC(=O)/C=C/c2ccco2)sc2c1CCCC2 | 154* | -93 | 0.89 | -81 | -67 | 174*
CCOc1ccc(NC(=O)Cc2ccccc2)c([N+](=O)[O-])c1 | 86 | -1 | 1.6 | 0 | 20 | 100
O=[N+]([O-])c1ccccc1NCCOc1ccccc1 | 104 | 93 | 1 | -34 | -5 | 129*
CC(=O)/C(N=Nc1ccc2c(c1)OCO2)=C(\C)O | 108 | 37 | 1.1 | -43 | -6 | 138*
CCOC(=O)CSc1nc2c(sc3ccc([N+](=O)[O-])cc32)c(=O)n1Cc1ccco1 | 103 | 11 | 1.2 | -5 | -1 | 104
CSc1ccc(Cn2nnc(C(=O)NCc3ccccc3)c2N)cc1 | 99 | 16 | 1 | 2 | 7 | 98
Nc1c(C(=O)Nc2nc3ccccc3s2)sc2nc(-c3cccs3)ccc12 | 91 | 110 | 2.1 | -51 | 18 | 140*
COc1ccc(NC(=O)CCN2C(=O)C3CC=C(Cl)CC3C2=O)cc1 (configuration not stated) | 102 | 10 | 1.1 | 11 | 1 | 90
CC(=O)Nc1ccc(/C=C/c2ccc3c([N+](=O)[O-])cccc3n2)cc1 | 96 | 65 | 1.1 | -42 | 7 | 136*
Cc1cc(C(=O)CSc2nc3ccccc3c(=O)n2C)c(C)n1CC1CCCO1 (configuration not stated) | 32 | -17 | 0.58 | 38* | 82* | 64
COc1ccc(C(=O)NC(=S)N2CCNC(=O)C2)cc1Br | 108 | -6 | 0.88 | -10 | -6 | 107
CC(C)(C)NC(=O)C[n+]1ccc(C(N)=O)cc1 | 102 | 6 | 6.2* | 7 | 0 | 92
Cn1nc(-c2ccc(Cl)cc2)c2cc(C(=O)N3CCOCC3)sc21 | 122 | 8 | 0.58 | -2 | -17 | 102
CC(C)(C)c1ccc(-c2nc(C#N)c(NCc3ccncc3)o2)cc1 | 107 | · | 2.3 | -34 | -2 | 131*
COc1ccc(CCc2nnc(CCC(=O)NCc3ccc4ncccc4c3)o2)cc1 | 103 | -2 | 1.4 | -15 | 2 | 112
Cc1[nH]c2ccccc2c1CC(=O)O | 133* | 8 | 0.88 | 1 | -34 | 99
CN1CCN(c2nc(-c3ccco3)cc(C(F)(F)F)n2)CC1 | 84 | 1 | 1.2 | 2 | 23 | 98
Cc1ccc(-n2nc3ccc(N)cc3n2)cc1 | 102 | 7 | 2.7 | -52 | 1 | 150*
COc1cc(C(=O)NC2CCCc3ccccc32)ccc1OCC(=O)Nc1ccc(F)cc1 (configuration not stated) | 100 | -18 | 1.1 | -2 | -1 | 102
